These results are taken from publication PMC7529613 (International Journal for Parasitology: Drugs and Drug …, 2020).

The subject of one data set is T. gondii. The experiment in a line: T. gondii growth inhibitory assay. In kind it is cell-based, Toxoplasma gondii. Particulars: for IC50: read-out: IC50 T. gondii (anti-Toxoplasma IC50); for selectivity ratio at 48 h: human, Selectivity index (SI) = Cytotoxicity IC50/Anti-parasitic IC50, HFF cytotoxicity IC50 / anti-Toxoplasma IC50. In short, it runs like this: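 YFP-expressing RH-strain tachyzoites (~3500/well) were added to confluent HFF in supplemented IMDM. Test compound in DMSO (20 μM single dose, or 0–8 μM / 0–40 μM series) was added immediately or 2 h post-infection. Atovaquone 0.48 μM was the positive control; DMSO the negative. After 48 h at 37 °C/5% CO2, parasite YFP fluorescence was quantified by microscopy. IC50 came from triplicate-mean dose–response curves. SI = HFF cytotoxicity IC50/anti-Toxoplasma IC50.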

A further data set concerns C. parvum. The experiment in a line: C. parvum growth inhibitory assay. In kind it is cell-based, Cryptosporidium parvum. In short, it runs like this: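 Sporozoites were excysted (HBSS, 60 min at 37 °C, then 1.5% sodium taurocholate, 60 min) and […]. 4 × 10^4 were added per well to confluent HCT-8 cells in supplemented RPMI-1640. […] After 72 h at 37 °C/5% CO2: fixed, antibody-stained, microscopy fluorescence quantified. […] Triplicate, ≥3 repeats.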

Data set [1] can be described thus: Cytotoxicity assay. It counts as cell-based. Particulars: human, uninfected HCT-8 cells. In short, it runs like this:
(§1)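 Confluent host cells were used: HCT-8 in phenol-red-free supplemented RPMI 1640, HFF in phenol-red-free DMEM with 10% FBS. Test compound in DMSO was added at 0–700 μM, with matched DMSO controls, for 48 h at 37 °C/5% CO2. WST-1 was added for 1 h in the dark and absorbance read at 420 nm. Viability inhibition was taken relative to DMSO. IC50 came from dose–response curves of triplicate means.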

Data set [2] can be described thus: Cytotoxicity assay. In kind it is cell-based. Particulars: human, uninfected HFF cells. The procedure, abridged:
as §1

The next data set concerns Cryptosporidium. As to conditions: read-out: anti-Cryptosporidium IC50; ref Li et al., 2019; cited from earlier work.
Where [3] appears, read: Toxoplasma gondii, HFF, 48 h, read-out: Inhibition of T. gondii growth.

Usually inhibition stands for the relative decrease from the control value, in per cent. Usually IC50 stands for the midpoint of a concentration-inhibition curve. In the case of `CC(C)=CCC/C(C)=C\COC(=O)NC(=O)C12CC3CC(CC(C3)C1)C2` [GMG-1-09, (Z)-3,7-Dimethylocta-2,6-dien-1-yl (adamantane-1-carbonyl)carbamate], in the data set on T. gondii (YFP-expressing RH tachyzoites in HFF cells, 48 h of culture), the “IC50 T. gondii (anti-Toxoplasma IC50)” value is given as “not potent”. The inhibition at 20 µM in the data set on C. parvum (Cryptosporidium parvum, HCT-8, read-out: Inhibition of C. parvum growth) was approximately 70%. The selectivity ratio at 72 h in the data set with C. parvum (human, Selectivity index (SI) = Cytotoxicity IC50/Anti-parasitic IC50, HCT-8 cytotoxicity IC50 / anti-Cryptosporidium IC50) is approximately 14. Besides, in the data set “Cytotoxicity assay [1]”, 450 µM corresponded to half-maximal inhibition (IC50 at 48 h).
Take `COc1ccccc1C(=O)NC(=O)NC(=O)c1ccccc1OC` [JS-1-09, N,N′-Carbonylbis(2-methoxybenzamide)]: in the data set on T. gondii (8 μM compound, 48 h), the “Inhibition of T. gondii growth” value was “almost completely inhibited”. Further, the “Selectivity index (SI) = Cytotoxicity IC50/Anti-parasitic IC50” value in the data set on T. gondii (HFF cytotoxicity IC50 / anti-Toxoplasma IC50) was 52.9. Besides, the IC50 in the data set with T. gondii (Toxoplasma gondii, HFF, 48 h) was found to be 1.21 µM. Further, in the data set on T. gondii (setting [3]), the inhibition at 20 µM is approximately 100%. Besides, in the data set on T. gondii, the selectivity ratio at 48 h is approximately 53. For the same compound, 64 µM corresponded to half-maximal inhibition in the data set “Cytotoxicity assay [2]” (IC50 at 48 h).
Turning to `CC(C)=CCC/C(C)=C/CNC(=O)NC(=O)c1ccc(F)c(F)c1F` [JS-2-20, (E)-N-((3,7-Dimethylocta-2,6-dien-1-yl)carbamoyl)-2,3,4-trifluorobenzamide], the IC50 in the data set on T. gondii (Toxoplasma gondii, HFF, 48 h) was 10.9 µM. In the data set with T. gondii (setting [3]), the inhibition at 20 µM is approximately 80%. Further, the selectivity ratio at 48 h in the data set with T. gondii is 5.7. The compound also registered a concentration for half-maximal inhibition (IC50) at 48 h in the data set “Cytotoxicity assay [2]” of 62.6 µM.
With `O=C(NC(=O)c1ccc(F)c(F)c1F)OC1C2CC3CC(C2)CC1C3` (stereo not drawn) [JS-2-35, Adamantan-2-yl (2,3,4-trifluorobenzoyl)carbamate], the IC50 with T. gondii (Toxoplasma gondii, HFF, 48 h) came out at 10.5 µM. Moreover, the inhibition at 20 µM in the data set with T. gondii (setting [3]) was approximately 80%. The selectivity ratio at 48 h in the data set with T. gondii worked out at 5.6. For the same compound, in “Cytotoxicity assay [2]”, it took 59.2 µM to reach half-maximal inhibition (IC50 at 48 h).
On the same counts, the results for `O=C(NC(=O)c1ccc(F)c(F)c1F)OC12CC3CC(CC(C3)C1)C2` [JS-2-49, Adamantan-1-yl (2,3,4-trifluorobenzoyl)carbamate] are 12.1 µM, approximately 90%, 5.4 and 65.5 µM.
Take `O=C1C(O)=C([C@H]2CC[C@H](c3ccc(Cl)cc3)CC2)C(=O)c2ccccc21` [atovaquone, reference compound]: the inhibition at 0.5 µM in the data set with T. gondii (setting [3]) was approximately 100%.
Take `NC[C@@H]1O[C@H](O[C@H]2[C@@H](O)[C@H](O[C@@H]3[C@@H](O)[C@H](N)C[C@H](N)[C@H]3O[C@H]3O[C@H](CO)[C@@H](O)[C@H](O)[C@H]3N)O[C@@H]2CO)[C@H](N)[C@@H](O)[C@@H]1O` [paromomycin]: the IC50 in the data set with Cryptosporidium was 450 µM.
